Data taken from paper PMC4955407 (Journal of medicinal chemistry, 2015).
Values belong to the molecule of their own block, whether it stands above or below them.

Columns and labels:
[1] = target: c-Myc–Max(S)/DNA complex (Homo sapiens, UniProt P01106); test: EMSA, disruption of c-Myc–Max; type: biochemical; settings: 100 µM compound, n = 1
Method in brief: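 His6-tagged proteins were expressed in E. coli BL21DE3(pLysS) with IPTG induction and purified on Ni-NTA under 8 M urea. The tag was removed with TEV protease, giving >95% purity. Each protein at 30 nM was mixed with 30 nM HEX-labelled double-stranded oligonucleotide carrying a c-Myc binding site. Complexes were resolved by gel shift.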

[2] = test system: HL60 promyelocytic leukemia cells; test: Cell cycle analysis, propidium iodide; type: cell-based, human; settings: HL60, 24 h
[3] = test system: c-Myc-dependent reporter (wt-Myc) in HeLa cells; test: Luciferase reporter, c-Myc binding sites; type: cell-based; settings: 6 h
[4] = target: c-Myc–Max(S) heterodimer (Homo sapiens, UniProt P01106); test: SPR, c-Myc–Max; type: binding
[5] = test system: H460 large cell lung cancer cells; test: Neutral lipid quantification, BODIPY-459/503; type: cell-based; settings: H460, 48 h
Method in brief: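 Sub-confluent H460 cells were treated with test compound for 48 h, then washed, trypsinised and resuspended in PBS. […] was added in PBS at 50 µg/ml, and cells were stained for 30 min at ambient temperature. After three PBS washes, cells were analysed by flow cytometry. Mean fluorescence was expressed as a ratio to untreated controls stained in parallel, from biological triplicates.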

[6] = target: c-Myc–Max heterodimers in HL60 cells (Homo sapiens, UniProt P01106); test: c-Myc–Max co-immunoprecipitation; type: cell-based; settings: HL60, 6 h
Method in brief: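 About 5 × 10^6 HL60 cells were exposed to test compound or DMSO vehicle for 6 h. Cells were pelleted at 500 × g, washed in ice-cold PBS and lysed in IP buffer, keeping an input aliquot. Max was immunoprecipitated, and precipitates were washed three times. They were run on 10% SDS-PAGE and immunoblotted with anti-Myc monoclonal 9E10 (1:1000).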

[7] = test system: NF-κB reporter in HeLa cells; test: Luciferase reporter, NF-κB binding sites; type: cell-based; settings: 6 h
[8] = Solubility; type: physicochemical
[9] = test system: U266; settings: read-out: Growth inhibition IC50, U266; U266 myeloma, expresses L-Myc; cited from earlier work
[10] = metabolism of the nitro group; cited from earlier work
[11] = target: Max(L) (Homo sapiens, UniProt P61244 1-160); test: SPR
[12] = target: c-Myc bHLH-ZIP domain;Max(S) (Homo sapiens;Homo sapiens, UniProt P01106-1;P61244-2 353-437;1-151, |); test: SPR

Chain of c-Myc–Max heterodimers in HL60 cells (P01106 whole entry, one chain of several): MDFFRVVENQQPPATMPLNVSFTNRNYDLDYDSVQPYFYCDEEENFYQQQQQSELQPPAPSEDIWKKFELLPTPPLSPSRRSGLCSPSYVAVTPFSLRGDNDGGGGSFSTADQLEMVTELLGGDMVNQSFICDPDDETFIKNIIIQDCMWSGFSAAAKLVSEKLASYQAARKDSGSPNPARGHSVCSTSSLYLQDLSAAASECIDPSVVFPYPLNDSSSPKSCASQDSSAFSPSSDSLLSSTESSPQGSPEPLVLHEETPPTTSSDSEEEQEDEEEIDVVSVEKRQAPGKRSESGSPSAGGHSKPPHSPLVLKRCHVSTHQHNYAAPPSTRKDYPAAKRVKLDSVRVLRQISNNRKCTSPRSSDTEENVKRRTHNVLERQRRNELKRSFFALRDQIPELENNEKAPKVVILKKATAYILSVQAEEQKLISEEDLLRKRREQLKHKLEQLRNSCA

Molecule: CC(C)COc1cc(C(=O)O)ccc1NC(=O)c1ccc([N+](=O)[O-])c(OCC(C)C)c1 [4aa, 3-Isobutoxy-4-(3-isobutoxy-4-nitrobenzamido)benzoic acid]
- EMSA screening, disruption of c-Myc–Max(S)/DNA binding [1]: potent activity

Molecule: CC(C)COc1cc(C(=O)O)ccc1NC(=O)c1ccc([N+](=O)[O-])c(OCc2ccccc2)c1 [4ca, 3-Isobutoxy-4-(3-benzyloxy-4-nitrobenzamido)benzoic acid]
- EMSA screening, disruption of c-Myc–Max(S)/DNA binding [1]: complete disruption

Molecule: CC(C)COc1cc(C(=O)O)ccc1NC(=O)c1ccc([N+](=O)[O-])c(OCc2cccc3ccccc23)c1 [4da, 3-Isobutoxy-4-(3-(naphthalen-1-ylmethoxy)-4-nitrobenzamido)benzoic acid]
- Cell cycle arrest [2]: promoted a G0/G1 arrest
- EMSA screening, disruption of c-Myc–Max(S)/DNA binding [1]: potent activity
- Luciferase activity, wt-c-Myc vector [3]: dose-dependent inhibition of luciferase
- Kd [4]: ~10 µM
- Kd by SPR, pre-formed heterodimers ([4]; c-Myc–Max(S) heterodimers pre-formed before addition of compound (Figure 4E)): somewhat higher Kd
- Neutral lipid accumulation [5]: increase in neutral lipid stores
- c-Myc–Max association by co-IP [6]: remain largely intact
- Luciferase activity, NF-kB vector [7]: no inhibition of luciferase was observed

Molecule: COC(=O)c1ccc(NC(=O)c2ccc([N+](=O)[O-])c(OC(C)C)c2)c(OCC(C)C)c1 [14ba, Methyl 3-isobutoxy-4-(3-isopropoxy-4-nitrobenzamido)benzoate]
- EMSA screening, disruption of c-Myc–Max(S)/DNA binding [1]: modest inhibitory activities
- Solubility [8]: poor solubilities

- c-Myc–Max association by co-IP [6]: abrogated c-Myc’s association with Max
Molecule: CCc1ccc(/C=C2\SC(=S)NC2=O)cc1 [10058-F4, reference compound]
- IC50 [9]: ~100 µM
- Cell cycle arrest [2]: promoted a G0/G1 arrest

Molecule: O=[N+]([O-])c1ccc(Nc2ccccc2-c2ccccc2)c2nonc12 [compound 2, reference compound]
- Half-life [10]: short half-life
- Luciferase activity, wt-c-Myc vector [3]: dose-dependent inhibition of luciferase
- Neutral lipid accumulation [5]: increase in neutral lipid stores
- Luciferase activity, NF-kB vector [7]: no inhibition of luciferase was observed

Molecule: CC(C)COc1cc(C(=O)O)ccc1NC(=O)c1ccc([N+](=O)[O-])c(OCC(C)C)n1 [compound 15, 3-Isobutoxy-4-(6-isobutoxy-5-nitropicolinamido)benzoic acid]
- EMSA screening, disruption of c-Myc–Max(S)/DNA binding [1]: complete disruption

Molecule: CC(C)COc1nc(C(=O)O)ccc1NC(=O)c1ccc([N+](=O)[O-])c(OCC(C)C)n1 [compound 16, 6-Isobutoxy-5-(6-isobutoxy-5-nitropicolinamido)picolinic acid]
- EMSA screening, disruption of c-Myc–Max(S)/DNA binding [1]: complete disruption

Molecule: CCOC(=O)C(=O)Nc1ccc(C(=O)Nc2ccc(C(=O)O)cc2OCC(C)C)cc1OCC(C)C [compound 21, 4-(4-(2-Ethoxy-2-oxoacetamido)-3-isobutoxybenzamido)-3-isobutoxybenzoic acid]
- EMSA screening, disruption of c-Myc–Max(S)/DNA binding [1]: complete disruption

Molecule: Methyl 3-benzyloxy-4-(3-isobutoxy-4-nitrobenzamido)benzoate [14ca]
- EMSA screening, disruption of c-Myc–Max(S)/DNA binding [1]: modest inhibitory activities

B1: E-box SPR oligonucleotide (dsDNA)
DNA 1: TGAAGCAGACCACGTGGTCGTCTTCA
DNA 2: TGAAGACGACCACGTGGTCTGCTTCA
- binding result [11]: binds
- binding result [12]: binds
